Assay [1] concerns Mus musculus. Put plainly: Effect on learning and memory process in CD1 albino mouse assessed as improvement in retention latency at 100 mg/kg, ip after 24 hrs by passive avoidance test. Further details: dose 100 mg/kg. In kind it is functional, organism-based. The essentials: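 Male CD-1 mice treated ip 30 min before training in a step-through passive avoidance box, a lighted compartment joined to a dark one by a guillotine door. Training latency recorded, then retention latency 24 h later. Mean of 15-20 mice per group.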

Assay [2] relates to Mus musculus. In words: Anticonvulsant activity against pentylenetetrazole-induced shock in CD1 albino mouse assessed as absence of shocks at 1 mg/kg, ip preincubated for 30 mins before pentylenetetrazole challenge measured for 30 mins. In kind it is functional, organism-based. Further details: dose 1 mg/kg. The method in brief:
(§1)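 Male CD-1 mice (22-24 g), drug in isotonic saline given ip; PTZ 90 mg/kg sc injected 30 min after drug. Occurrence of clonic generalized convulsions noted over 30 min, with shock and convulsion latency recorded. Controls received 1% CMC.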

In assay [3] the test system is Mus musculus. Put plainly: Anticonvulsant activity against pentylenetetrazole-induced convulsions in CD1 albino mouse assessed as absence of convulsions at 1 mg/kg, ip preincubated for 30 mins before pentylenetetrazole challenge measured for 30 mins. In kind it is functional, organism-based. The arrangement: dose 1 mg/kg. The essentials:
as §1

For assay [4], the system named is Mus musculus. In words: Anxiolytic activity in CD1 albino mouse at 1 mg/kg, ip after 20 mins by light/dark box test in presence of flumazenil. In kind it is functional, organism-based. The arrangement: dose 1 mg/kg. The essentials:
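Male CD-1 mice given drug ip in saline, tested in a light/dark box. Number of transfers between compartments and time spent in the illuminated side recorded. Flumazenil given ip at 100 mg/kg as antagonist.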

For assay [5], the system named is Mus musculus. Put plainly: Effect on ethanol-induced sleeping time in CD1 albino mouse assessed as increase in duration of loss of righting reflex at 1 mg/kg, ip preincubated 30 mins before ethanol challenge. The arrangement: dose 1 mg/kg. The class given is functional, organism-based. The essentials:
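Male CD-1 mice given drug ip in saline. Ethanol 4 g/kg ip injected 30 min after drug. Duration of loss of righting reflex taken as sleep time, capped at 210 min. Mean of 15-20 mice per group.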

In assay [6] the test system is Mus musculus. Put plainly: Effect on motor coordination in CD1 albino mouse assessed as number of falls form rotarod at 3 mg/kg, po administered 60 mins before test measured for 30 seconds after 30 mins of drug infusion by rotarod test. In kind it is functional. The essentials: (§2)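 Rota-rod in male CD-1 mice with a pretest. Test substance given po in 1% CMC; falls from the rotating rod counted over 30 s, assessed 30 min after treatment.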

In assay [7] the test system is Mus musculus. In words: Effect on motor coordination in CD1 albino mouse assessed as number of falls form rotarod at 10 mg/kg, po […] measured for 30 seconds after 30 mins of dosing by rotarod test. In kind it is functional. The method in brief:
as §2

Assay [8] relates to Mus musculus. Put plainly: Effect on motor coordination in CD1 albino mouse assessed as number of falls form rotarod at 30 mg/kg, po […] measured for 30 seconds after 30 mins of drug infusion by rotarod test. The class given is functional. The method in brief: as §2
Background: In the rotarod test animals must keep their balance on a rotating rod.

Assay [9] concerns Mus musculus. In words: Anticonvulsant activity against pentylenetetrazole-induced shock in CD1 albino mouse assessed as shock latency at 3 mg/kg, po preincubated for 30 mins before pentylenetetrazole challenge measured for 30 mins (RVb=253.1 +/- 13 seconds). The class given is functional.
The subject of assay [10] is Mus musculus. In words: Anticonvulsant activity against pentylenetetrazole-induced shock in CD1 albino mouse assessed as shock latency at 10 mg/kg, po preincubated for 30 mins before pentylenetetrazole challenge measured for 30 mins (RVb=253.1 +/- 13 seconds). The class given is functional.
Assay [11] concerns Mus musculus. In words: Anticonvulsant activity against pentylenetetrazole-induced shock in CD1 albino mouse assessed as shock latency at 30 mg/kg, po preincubated for 30 mins before pentylenetetrazole challenge measured for 30 mins (RVb=253.1 +/- 13 seconds). The class given is functional.
For assay [12], the system named is Mus musculus. In words: Anticonvulsant activity against pentylenetetrazole-induced convulsions in CD1 albino mouse assessed as convulsion latency at 3 mg/kg, po preincubated for 30 mins before pentylenetetrazole challenge measured for 30 mins (RVb=599 +/- 37.6 seconds). In kind it is functional.
Assay [13] has as its system Mus musculus. Put plainly: Anticonvulsant activity against pentylenetetrazole-induced convulsions in CD1 albino mouse assessed as convulsion latency at 10 mg/kg, po preincubated for 30 mins before pentylenetetrazole challenge measured for 30 mins (RVb=599 +/- 37.6 seconds). In kind it is functional.
The test system of assay [14] is Mus musculus. In words: Anticonvulsant activity against pentylenetetrazole-induced convulsions in CD1 albino mouse assessed as convulsion latency at 30 mg/kg, po preincubated for 30 mins before pentylenetetrazole challenge measured for 30 mins (RVb=599 +/- 37.6 seconds). In kind it is functional.
Assay [15] has as its system Mus musculus. In words: Effect on spontaneous motility in CD1 albino mouse assessed as number of movement on plane board at 3 mg/kg, po after 30 mins by hole-board test. In kind it is functional. The method in brief: (§3)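 Hole-board test in male CD-1 mice: animals placed singly on the board and allowed to explore panel and holes. Test run 30 min after po dosing in 1% CMC (10 mL/kg). Hole entries (curiosity) and plane movements (spontaneous motility) counted; 10 mice per group, compared with CMC controls.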

Assay [16] relates to Mus musculus. In words: Effect on spontaneous motility in CD1 albino mouse assessed as number of movement on plane board at 10 mg/kg, po after 30 mins by hole-board test. In kind it is functional. The essentials:
as §3

Assay [17] deals with Mus musculus. In words: Effect on spontaneous motility in CD1 albino mouse assessed as number of movement on plane board at 30 mg/kg, po after 30 mins by hole-board test. The class given is functional. The essentials: as §3
For assay [18], the system named is Mus musculus. In words: Effect on explorative capacity in CD1 albino mouse assessed as curiosity-related number of head plugging activity on hole at 3 mg/kg, po after 30 mins by hole-board test. The class given is functional. The method in brief: as §3
Assay [19] has as its system Mus musculus. In words: Effect on explorative capacity in CD1 albino mouse assessed as curiosity-related number of head plugging activity on hole at 10 mg/kg, po after 30 mins by hole-board test. In kind it is functional. The essentials:
as §3

Assay [20] concerns Mus musculus. Put plainly: Effect on explorative capacity in CD1 albino mouse assessed as curiosity-related number of head plugging activity on hole at 30 mg/kg, po after 30 mins by hole-board test. In kind it is functional. The essentials: as §3
Assay [21] deals with Mus musculus. In words: Anxiolytic activity in CD1 albino mouse at 3 mg/kg, po after 30 mins by light/dark box test. In kind it is functional, organism-based. Further details: dose 3 mg/kg. The method in brief:
(§4)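 Male CD-1 mice (22-24 g) given test substance po in 1% CMC (10 mL/kg), tested 30 min later in a light/dark box. Transfers between compartments and time spent in the illuminated side were measured. Values are mean ± SEM of 15-20 mice; compared with controls.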

The test system of assay [22] is Mus musculus. In words: Anxiolytic activity in CD1 albino mouse at 10 mg/kg, po after 30 mins by light/dark box test. In kind it is functional, organism-based. The arrangement: dose 10 mg/kg. The method in brief: as §4
The test system of assay [23] is Mus musculus. Put plainly: Anxiolytic activity in CD1 albino mouse at 30 mg/kg, po after 30 mins by light/dark box test. The class given is functional, organism-based. The arrangement: dose 30 mg/kg. The essentials:
as §4

The subject of assay [24] is Mus musculus. Put plainly: Anxiolytic activity in CD1 albino mouse at 10 mg/kg, po after 30 mins by light/dark box test in presence of flumazenil. The class given is functional, organism-based. Further details: dose 10 mg/kg. The essentials:
(§5)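 Light/dark box in male CD-1 mice. Test substance given po in 1% CMC 30 min before the test, with flumazenil 100 mg/kg ip (saline) co-treatment. Transfers between compartments and time in the lit side recorded. Mean ± SEM of 15-20 mice.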

For assay [25], the system named is Mus musculus. Put plainly: Anxiolytic activity in CD1 albino mouse at 30 mg/kg, po after 30 mins by light/dark box test in presence of flumazenil. The class given is functional, organism-based. Further details: dose 30 mg/kg. The method in brief: as §5
The subject of assay [26] is Mus musculus. In words: Effect on learning and memory process in CD1 albino mouse assessed as improvement in retention latency at 10 mg/kg, po after 24 hrs by passive avoidance test. The class given is functional, organism-based. The arrangement: dose 10 mg/kg. The method in brief:
(§6)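 Step-through passive avoidance in a two-compartment box (lit and dark compartments joined by a guillotine door). Male CD-1 mice dosed po (1% CMC) 30 min before training; retention tested 24 h later. Training and retention latencies recorded; mean ± SEM of 15-20 mice versus controls.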

Assay [27] deals with Mus musculus. Put plainly: Effect on learning and memory process in CD1 albino mouse assessed as improvement in retention latency at 30 mg/kg, po after 24 hrs by passive avoidance test. The class given is functional, organism-based. Further details: dose 30 mg/kg. The method in brief: as §6
In assay [28] the test system is Mus musculus. In words: Effect on ethanol-induced sleeping time in CD1 albino mouse assessed as increase in duration of loss of righting reflex at 10 mg/kg, po preincubated 30 mins before ethanol challenge. Further details: dose 10 mg/kg. The class given is functional, organism-based.
Assay [29] concerns Mus musculus. Put plainly: Effect on ethanol-induced sleeping time in CD1 albino mouse assessed as increase in duration of loss of righting reflex at 3 mg/kg, po preincubated 30 mins before ethanol challenge. In kind it is functional, organism-based. Further details: dose 3 mg/kg.
Assay [30] deals with Mus musculus. In words: Effect on ethanol-induced sleeping time in CD1 albino mouse assessed as reduction in duration of loss of righting reflex at 30 mg/kg, po preincubated 30 mins before ethanol challenge. The class given is functional, organism-based. Further details: dose 30 mg/kg.
A further assay is filed under the species Bos taurus. Put plainly: Displacement of [3H]flumazenil from GABAA/Benzodiazepine receptor in bovine brain at 10 uM. The essentials:
(§7)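 Bovine brain membranes; displacement of specific [3H]flumazenil (Ro15-1788) binding. Percent inhibition measured at 10 μM; Ki determined only when inhibition at that concentration exceeded 80%. Ki given as mean ± SEM of five determinations.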

Assay [31] is described as follows: Displacement of [3H]flumazenil from GABAA/Benzodiazepine receptor in bovine brain. Further details: species or system Bos taurus. The method in brief:
as §7

For three molecules, Activity and Ki results are on record in ChEMBL document CHEMBL1158477, “Synthesis, in vivo evaluation, and molecular modeling studies of new pyrazolo[5,1-c][1,2,4]benzotriazine 5-oxide derivatives. Identification of a bifunctional hydrogen bond area related to the inverse agonism” (J Med Chem, 2009).

Molecules are shown by their SMILES. The source made the active and inactive calls. No cut-off for these calls is given here.

With `CCOC(=O)c1ncn2c1CN(C)C(=O)c1cc(F)ccc1-2`, in the assay with Mus musculus [1], the result was Active.
For `CN1C(=O)CN=C(c2ccccc2)c2cc(Cl)ccc21`, the result with Mus musculus [2], in the assay on Mus musculus [3] and in the assay with Mus musculus [5] was Active. Besides, the outcome in the assay on Mus musculus [4] was inactive.
By Ki is commonly meant the equilibrium dissociation constant of an inhibitor or competing ligand from its target. The low end stands for a stronger hold on the target, the high end for a looser hold on the target. `[O-][n+]1nc2c(I)cnn2c2cc(OCc3ccccc3)ccc21`: the Activity in the assay on Mus musculus [6] was determined as 1.5; in the assay on Mus musculus [7], 2.2; with Mus musculus [8], 1.7; in the assay with Mus musculus [9] it was 375 s; in the assay on Mus musculus [10] it was 266.1 s; in the assay on Mus musculus [11], 354 s. The Activity is listed as 380.2 s in the assay with Mus musculus [12]; 360.8 s in the assay on Mus musculus [13]; 479.7 s in the assay on Mus musculus [14]; 54.3 in the assay on Mus musculus [15]; 66.9 in the assay with Mus musculus [16]; 54.5 in the assay with Mus musculus [17]. Also, the Activity was 29 in the assay on Mus musculus [18], 22.7 in the assay on Mus musculus [19], 28.7 in the assay on Mus musculus [20] and over 80% in the assay listed under Bos taurus. Besides, the outcome in the assay with Mus musculus [21], in the assay on Mus musculus [22], in the assay on Mus musculus [23], in the assay on Mus musculus [26], in the assay on Mus musculus [27] and with Mus musculus [30] was Active. In addition, the result in the assay on Mus musculus [24], in the assay on Mus musculus [25], in the assay on Mus musculus [28] and in the assay with Mus musculus [29] was inactive. For the same molecule, the Ki in assay [31] is 1.1 nM.
